According to ChEMBL document CHEMBL1158765, “Cyclic peroxides derived from the marine sponge Plakortis simplex” (J Nat Prod, 2005):
Converted amounts (≈) assume the structure as drawn.

Assays:
Assay type in all cases: functional, cell-based
[1] = Antitumor activity against human LXF 529L cells
Method in brief: (§1)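 Human tumor cell lines derived from patient tumors grown subcutaneously in NMRI nu/nu mice, cultured as monolayers and exposed to test compounds. Surviving cells were stained with a fluorescent dye. Doubling times 24-35 h. IC50 taken from concentration-dependent T/C values. Where not reached within the test range, IC extrapolated by linear regression if within 3-fold of the highest concentration.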

[2] = Antitumor activity against human MEXF 642NL cells; method in brief: as §1
[3] = Antitumor activity against human GXF251L cells; conditions: GXF 251L; method in brief: as §1
[4] = Antitumor activity against human UXF 1138L cells; method in brief: as §1
[5] = Antitumor activity against human RXF 486L cells; method in brief: as §1
[6] = Antitumor activity against human MAXF 401NL cells; method in brief: as §1

CCCCCC[C@@]1(CC)C=C(CC)[C@@H](CC(=O)OC)OO1 (relative stereo)
IC50 [1]: 7.7 µg/mL (≈ 25.8 µM) | IC50 [2]: 7.2 µg/mL (≈ 24.1 µM) | IC50 [3]: 8.3 µg/mL (≈ 27.8 µM) | IC50 [4]: 14.4 µg/mL (≈ 48.3 µM) | IC50 [5]: 14.1 µg/mL (≈ 47.2 µM)

CCCCC[C@@]1(CC)C=C(CC)[C@@H](CC(=O)OC)OO1 (relative stereo)
IC50 [1]: > 10 µg/mL | IC50 [2]: > 10 µg/mL | IC50 [3]: > 10 µg/mL | IC50 [4]: > 10 µg/mL | IC50 [6]: > 10 µg/mL | IC50 [5]: > 10 µg/mL
